F508del corr: CFTR F508del correction in bronchial cells; hit rate 0.36% among 350,000; activity (quench increase), % at 7.58 µM; CFBE cells, YFP halide quenching; stimulated with forskolin plus potentiator P3; % fluorescence drop versus neutral controls;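 active = mean added fluorescence quench of at least 8% versus neutral control, with both replicates also reaching 8%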;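 note: cells transiently co-express mutant CFTR-F508del with the halide-sensitive YFP; corrector assay measuring rescue of mutant channel to the surface after 24 h compound exposure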
Ecoli rRNA inh: selective bacterial rRNA inhibition in E. coli; E. coli WT GFP vs humanized-ribosome RFP mutants, fluorescence, 24 h; active compounds read low; DMSO median 0, no signal -100; GFP signal change (wild-type ribosome), % (concentration not given with the values); AID 720706; hit rate 1.6% among 350,000;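 active = significant combined selectivity score with lowered wild-type GFP, culture density cut under 30%, mutant RFP and density less affected; inactive = any of these conditions unmet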
ERAP1 inh: ERAP1 (human) enzyme inhibition; Q9NZ08; recombinant ERAP1, Leu-AMC fluorescence, 60 min; inhibition, % at 10.7 µM; hit rate 0.15% among 340,000; AID 652197;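 active = mean replicate inhibition of at least 30%, or all replicates individually reaching that 30% level; inactive = mean below 30% and not every replicate reaching it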;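 note: 0% = neutral control wells and 100% = L-leucinethiol positive control wells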
SIRT5 block: sirtuin-5 (human) deacylase inhibition; AID 652115; inhibition, % at 15 µM; Purified SirT5, succinyl-peptide AMC, trypsin-coupled fluorescence; Q9NXA8; hit rate 1.1% among 330,000; in the data active = inhibition above about 15%
Target sequence (Q9NXA8 whole entry, looked up): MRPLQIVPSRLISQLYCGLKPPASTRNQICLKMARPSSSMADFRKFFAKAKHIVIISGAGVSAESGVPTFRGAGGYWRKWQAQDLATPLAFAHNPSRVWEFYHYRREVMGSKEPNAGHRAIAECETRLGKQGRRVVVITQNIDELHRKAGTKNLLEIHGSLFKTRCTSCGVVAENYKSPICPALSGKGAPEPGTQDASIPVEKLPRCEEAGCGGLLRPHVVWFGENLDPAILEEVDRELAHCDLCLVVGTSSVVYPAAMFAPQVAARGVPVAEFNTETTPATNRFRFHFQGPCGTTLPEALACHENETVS
S100A4 MyoIIA: S100A4-myosin IIA interaction inhibition; P26447; S100A4/TAMRA-MyoIIA peptide fluorescence polarization; inhibition, % at 10.7 µM; hit rate 0.14% among 360,000; AID 652163;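 active = mean inhibition of at least 70% across replicates, with every replicate also reaching that level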
Target sequence (P26447 whole entry, looked up): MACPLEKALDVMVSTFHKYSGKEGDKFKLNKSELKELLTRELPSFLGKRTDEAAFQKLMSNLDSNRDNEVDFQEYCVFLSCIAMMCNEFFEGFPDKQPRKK
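assay system = human S100A4 monomer with TAMRA-labelled myosin IIA peptide | also added = labelled myosin peptide probe, 5 nM | incubation = 5 min between mix addition and reading | control set = DMSO and TFP controls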
Numbers without * were called inactive. The list is not random: actives were taken first. Their share in the collection is about 3.1%.

Screening COc1ccc(CCNC(=O)c2ccc(Cl)c(S(=O)(=O)N3CCCC3)c2)cc1 returned F508del corr 3, Ecoli rRNA inh -29*, ERAP1 inh 0, SIRT5 block 1 and S100A4 MyoIIA -8.
C/C=C/c1ccc2c(c1)O[C@H](CN(C)Cc1ccccc1)[C@@H](C)CN([C@@H](C)CO)S2(=O)=O was read as F508del corr 0, Ecoli rRNA inh -53, ERAP1 inh 2, SIRT5 block 18* and S100A4 MyoIIA -24.
For CN1C(=O)c2cc(NC(=O)Cc3ccccc3)ccc2OC[C@H]2O[C@H](CC(=O)NC3CCC3)CC[C@H]21 the results were F508del corr 0, Ecoli rRNA inh 5, ERAP1 inh 2, SIRT5 block -6 and S100A4 MyoIIA 1.
C/C=C/c1ccc2c(c1)O[C@H](CN(C)Cc1cccc(F)c1)[C@@H](C)CN([C@@H](C)CO)S2(=O)=O was read as F508del corr -1, Ecoli rRNA inh -10, ERAP1 inh 1, SIRT5 block 17* and S100A4 MyoIIA 23.
For CCOC(=O)c1nc(C)sc1-c1ccnn1S(=O)(=O)c1ccccc1C(F)(F)F the results were F508del corr 9.8*, SIRT5 block 3 and S100A4 MyoIIA 2.
`C[C@H]1CN([C@@H](C)CO)C(=O)c2cc(NC(=O)c3ccncc3)ccc2O[C@@H]1CN(C)Cc1ccccc1` gave F508del corr 0, Ecoli rRNA inh 2, ERAP1 inh -3, SIRT5 block 3 and S100A4 MyoIIA 7.
For C/C=C/c1ccc([C@H]2[C@H](CO)N[C@H]2CN(CC(C)C)C(=O)c2ccccn2)cc1 the results were F508del corr -3, Ecoli rRNA inh -3, SIRT5 block -2 and S100A4 MyoIIA -11.
Screening C=C(C)Cn1c(=O)c2c(nc3n2CCCN3Cc2ccccc2)n(C)c1=O returned F508del corr 2, Ecoli rRNA inh -28*, ERAP1 inh 2, SIRT5 block 0 and S100A4 MyoIIA 5.
Screening CCOC(=O)c1c(N)sc(C(=O)Nc2ccccc2F)c1C returned F508del corr -2, Ecoli rRNA inh -26*, ERAP1 inh 3, SIRT5 block -2 and S100A4 MyoIIA -2.
Screening CCC[C@H]1CC(=O)C=C(c2ccsc2)ON1C(=O)OC(C)(C)C returned F508del corr -4, Ecoli rRNA inh -5, ERAP1 inh -2, SIRT5 block 21* and S100A4 MyoIIA -4.
Screening O=C(C1CCOCC1)N1CC2(C1)[C@@H](c1ccccc1)[C@@H](CO)N2Cc1ccc(Cl)cc1 returned F508del corr -3, Ecoli rRNA inh 0, ERAP1 inh 1, SIRT5 block -2 and S100A4 MyoIIA -7.
`CC(=O)c1cccc(S(=O)(=O)N2CCC(c3nc4ccccc4[nH]3)CC2)c1` gave F508del corr 2, Ecoli rRNA inh 2, ERAP1 inh -1, SIRT5 block -2 and S100A4 MyoIIA 2.
For CCCC(=O)Nc1ccc2c(c1)OC[C@@H](C)N(Cc1ccccc1F)C[C@H](C)[C@H](OC)CN(C)C2=O the results were F508del corr -1, Ecoli rRNA inh -5, ERAP1 inh -3, SIRT5 block 7 and S100A4 MyoIIA 10.
Screening O=C(C[C@H]1C[C@H]2c3cc(NC(=O)NC4CCCCC4)ccc3O[C@H]2[C@@H](CO)O1)NC1CCCCC1 returned F508del corr -1, Ecoli rRNA inh 2, ERAP1 inh -1, SIRT5 block 0 and S100A4 MyoIIA -6.
CCC(=O)N1CCN(c2cc(N3CCCC3)c(F)cc2[N+](=O)[O-])CC1 was read as F508del corr -4, Ecoli rRNA inh -5, SIRT5 block 7 and S100A4 MyoIIA 0.
`CCCc1ccc(OCc2ccc(C(=O)N3CCCC3)o2)cc1` gave F508del corr -2, Ecoli rRNA inh -57, ERAP1 inh 0, SIRT5 block 0 and S100A4 MyoIIA -2.
O=C(C[C@@H]1CC[C@H]2[C@@H](COC[C@H](O)CN2C(=O)Nc2ccc(Cl)c(Cl)c2)O1)NCc1ccc(F)cc1 was read as F508del corr 4, Ecoli rRNA inh -59, ERAP1 inh -1, SIRT5 block -1 and S100A4 MyoIIA -4.
For COc1cccc(C(=O)Nc2ccc3c(c2)C(=O)N(C)[C@@H]2CC[C@H](CC(=O)NCc4ccccc4F)O[C@@H]2CO3)c1 the results were F508del corr -2, Ecoli rRNA inh -7, SIRT5 block 1 and S100A4 MyoIIA 10.
C[C@@H]1CN([C@@H](C)CO)S(=O)(=O)c2ccc(-c3cccc(C(=O)N(C)C)c3)cc2O[C@H]1CN(C)Cc1ccc2c(c1)OCO2 was read as F508del corr -1, Ecoli rRNA inh 0, ERAP1 inh 0, SIRT5 block 19* and S100A4 MyoIIA 7.
CN(CC(=O)Nc1cccc(F)c1)C(=O)Cn1c(=O)cnc2ccccc21 was read as F508del corr -3, Ecoli rRNA inh -1, ERAP1 inh -10, SIRT5 block 0 and S100A4 MyoIIA 5.
CC(C)C#Cc1ccc([C@@H]2[C@H](CO)N3C(=O)CN(C(=O)NC4CCCCC4)C[C@@H]23)cc1 was read as F508del corr 2, Ecoli rRNA inh 3, ERAP1 inh 0, SIRT5 block 1 and S100A4 MyoIIA -29.
Screening Nc1nc(N)nc(-c2ccc([N+](=O)[O-])o2)n1 returned F508del corr 3, Ecoli rRNA inh -5.3*, ERAP1 inh 0 and S100A4 MyoIIA 10.
Screening CCOC(=O)c1sc(/S(C)=N\S(=O)(=O)c2cccc(Cl)c2)c2c1CCC=C2 (stereo not given) returned F508del corr 2, Ecoli rRNA inh -19*, ERAP1 inh 3, SIRT5 block 1 and S100A4 MyoIIA -5.
Screening CC(=O)Nc1nc2c(s1)CCc1ccccc1-2 returned F508del corr 1, Ecoli rRNA inh -6, ERAP1 inh -2, SIRT5 block -3 and S100A4 MyoIIA 0.
`CC(=O)Nc1ccc(NC(=O)C2Cc3c(-c4ccc5c(c4)OCO5)ccnc3O2)cc1` (stereo not given) gave F508del corr -5, Ecoli rRNA inh 0, ERAP1 inh -1, SIRT5 block -7 and S100A4 MyoIIA -3.
Cc1cccc(S(=O)(=O)N2C[C@@H]3[C@H](c4ccccc42)[C@H](CO)N3CC2CCCC2)c1 was read as F508del corr -2, Ecoli rRNA inh -52, ERAP1 inh 0, SIRT5 block 1 and S100A4 MyoIIA 1.
For O=C(C[n+]1cc(-c2ccc(Cl)c(Cl)c2)n2c1CCC2)OCc1ccccc1 the results were Ecoli rRNA inh -14*, ERAP1 inh -3, SIRT5 block -7 and S100A4 MyoIIA 8.
For CCOC(=O)CC1C(=O)NCCN1C1CCCC1 (stereo not given) the results were F508del corr 2, Ecoli rRNA inh 7, ERAP1 inh 0, SIRT5 block 20* and S100A4 MyoIIA 2.

Screening results as filed in PubChem BioAssay.
